Test results as given in ChEMBL document CHEMBL4190388, “Discovery and Optimization of Indolyl-Containing 4-Hydroxy-2-Pyridone Type II DNA Topoisomerase Inhibitors Active against Multidrug Resistant Gram-negative Bacteria” (J Med Chem, 2018).
≈ marks a conversion by molar mass, not a printed value.

Assays:
Escherichia coli [1] = experiment: Antibacterial activity against quinolone resistant Escherichia coli by broth microdilution method; type: functional; details: Escherichia coli; for MIC: read-out: MIC
In short: (§1)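 MICs were determined by CLSI broth methods, except that organisms were grown in brain–heart–infusion medium. The panel comprised wild-type and resistant E. coli and A. baumannii strains, including 12 strains whose details are given by reference.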

Klebsiella pneumoniae = experiment: Antibacterial activity against wild type Klebsiella pneumoniae ATCC 35657 by CLSI M100-S17 protocol based method; type: functional
Mus musculus [2] = experiment: Volume of distribution at steady state in CD1 mouse plasma at 10 mg/kg, iv by LC-MS/MS analysis; type: ADME, organism-based; details: in vivo
Mus musculus [3] = experiment: AUC (0 to 24 hrs) in CD1 mouse plasma at 10 mg/kg, iv by LC-MS/MS analysis; type: ADME, organism-based; set-up: time < 24 hr, dose 10 mg/kg, route intravenous; details: in vivo
In short: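 CD-1 mice given a single 10 mg/kg iv dose (n = 3), in either 10% DMSO plus 1% Tween 80 in pH 8.0 phosphate buffer or 20% (2-hydroxypropyl)-β-cyclodextrin in pH 4.0 citrate buffer; plasma exposure measured.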

Acinetobacter baumannii [4] = experiment: Antibacterial activity against wild type Acinetobacter baumannii ATCC BAA-747 by CLSI M100-S17 protocol based method; type: functional
Escherichia coli [5] = experiment: Antibacterial activity against fluoroquinolone resistant Escherichia coli SKM18 by CLSI M100-S17 protocol based method; type: functional
Escherichia coli [6] = experiment: Antibacterial activity against multidrug resistant Escherichia coli by broth microdilution method; type: functional; details: Escherichia coli; for MIC: read-out: MIC; in short: as §1
Escherichia coli [7] = experiment: Antibacterial activity against wild type Escherichia coli by broth microdilution method; type: functional; in short: as §1
Acinetobacter baumannii [8] = experiment: Antibacterial activity against beta-lactam resistant Acinetobacter baumannii by broth microdilution method; type: functional; details: Acinetobacter baumannii; for MIC: read-out: MIC; in short: as §1
Escherichia coli [9] = experiment: Selectivity ratio of MIC for wild type Escherichia coli ATCC 25922 in presence of HSA to MIC for wild type Escherichia coli ATCC 25922; type: functional
Escherichia coli [10] = experiment: Antibacterial activity against beta-lactam resistant Escherichia coli by broth microdilution method; type: functional; details: Escherichia coli; for MIC: read-out: MIC; in short: as §1
Escherichia coli [11] = experiment: Antibacterial activity against wild type Escherichia coli ATCC 25922 in presence of HSA by CLSI M100-S17 protocol based method; type: functional
Acinetobacter baumannii [12] = experiment: Antibacterial activity against aminoglycoside resistant Acinetobacter baumannii by broth microdilution method; type: functional; details: Acinetobacter baumannii; for MIC: read-out: MIC; in short: as §1
[13] = Fraction unbound in mouse plasma at 1 uM by equilibrium dialysis method; type: ADME, cell-free
Acinetobacter baumannii [14] = experiment: Antibacterial activity against multidrug resistant Acinetobacter baumannii by broth microdilution method; type: functional; details: Acinetobacter baumannii; for MIC: read-out: MIC; in short: as §1
Escherichia coli [15] = experiment: Antibacterial activity against aminoglycoside resistant Escherichia coli by broth microdilution method; type: functional; details: Escherichia coli; for MIC: read-out: MIC; in short: as §1
Acinetobacter baumannii [16] = experiment: Antibacterial activity against quinolone resistant Acinetobacter baumannii by broth microdilution method; type: functional; details: Acinetobacter baumannii; for MIC: read-out: MIC; in short: as §1
Escherichia coli [17] = experiment: Antibacterial activity against quinolone resistance Escherichia coli isolate ELZ4251 harboring gyrA/parC mutant by CLSI M100-S17 protocol based method; type: functional
Acinetobacter baumannii [18] = experiment: Antibacterial activity against wild type Acinetobacter baumannii by broth microdilution method; type: functional; in short: as §1
Acinetobacter baumannii [19] = experiment: Antibacterial activity against fluoroquinolone resistant Acinetobacter baumannii isolate MMX2240 by CLSI M100-S17 protocol based method; type: functional
Mus musculus [20] = experiment: Terminal half life in CD1 mouse plasma at 10 mg/kg, iv by LC-MS/MS analysis; type: ADME, organism-based; details: in vivo
Escherichia coli [21] = experiment: Antibacterial activity against wild type Escherichia coli ATCC 25922 by CLSI M100-S17 protocol based method; type: functional
[22] = Oral bioavailability in CD1 mouse plasma by LC-MS/MS analysis; type: ADME, organism-based
Acinetobacter baumannii [23] = experiment: Antibacterial activity against carbapenem resistant Acinetobacter baumannii by broth microdilution method; type: functional; details: Acinetobacter baumannii; for MIC: read-out: MIC; in short: as §1
Escherichia coli [24] = experiment: Antibacterial activity against Escherichia coli infected in cyclophosphamide treated neutropenic CD1 mouse septicemia model assessed as mouse survival at 20 mg/kg, iv dosed at 1 hr post infection followed by redosing at 5 hrs post infection measured at 96 hrs post infection relative to control; type: functional
In short: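 Female CD-1 mice were made neutropenic with cyclophosphamide ip, 150 mg/kg on day −4 and 100 mg/kg on day −1. […] Compound was given iv in 3% DMSO/saline at 1 and 5 h postinfection, n = 6 per group. Percent survival was scored at 96 h postinfection.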

SMILES: CN(C)Cc1cc2cc3c(cc2n1C)CCCc1c-3[nH]c(=O)c(C(=O)O)c1O
- MIC50 (Escherichia coli [1]): 0.5 µg/mL (≈ 1.31 µM)
- MIC90 (Escherichia coli [1]): 1 µg/mL (≈ 2.62 µM)
- MIC (Escherichia coli [1]): 0.25 to 2 µg/mL (≈ 0.655 to 5.24 µM)
- MIC (Klebsiella pneumoniae): 0.78 µg/mL (≈ 2.04 µM)
- Vdss (Mus musculus [2]): 11 L/kg
- AUC (Mus musculus [3]): 3520 ng·h/mL
- MIC (Acinetobacter baumannii [4]): 1.6 µg/mL (≈ 4.19 µM)
- MIC (Escherichia coli [5]): 0.78 µg/mL (≈ 2.04 µM)
- MIC50 (Escherichia coli [6]): 0.5 µg/mL (≈ 1.31 µM)
- MIC90 (Escherichia coli [6]): 1 µg/mL (≈ 2.62 µM)
- MIC (Escherichia coli [6]): 0.25 to 2 µg/mL (≈ 0.655 to 5.24 µM)
- MIC50 (Escherichia coli [7]): 0.5 µg/mL (≈ 1.31 µM)
- MIC90 (Escherichia coli [7]): 1 µg/mL (≈ 2.62 µM)
- MIC50 (Acinetobacter baumannii [8]): 2 µg/mL (≈ 5.24 µM)
- MIC (Acinetobacter baumannii [8]): 0.12 to 16 µg/mL (≈ 0.315 to 41.9 µM)
- Ratio (Escherichia coli [9]): 4 - 16
- MIC50 (Escherichia coli [10]): 0.5 µg/mL (≈ 1.31 µM)
- MIC90 (Escherichia coli [10]): 1 µg/mL (≈ 2.62 µM)
- MIC (Escherichia coli [10]): 0.25 to 2 µg/mL (≈ 0.655 to 5.24 µM)
- MIC (Escherichia coli [11]): 12.5 µg/mL
- MIC50 (Acinetobacter baumannii [12]): 2 µg/mL (≈ 5.24 µM)
- MIC (Acinetobacter baumannii [12]): 0.12 to 16 µg/mL (≈ 0.315 to 41.9 µM)
- Fu [13]: 0.1
- MIC50 (Acinetobacter baumannii [14]): 2 µg/mL (≈ 5.24 µM)
- MIC (Acinetobacter baumannii [14]): 0.12 to 16 µg/mL (≈ 0.315 to 41.9 µM)
- MIC50 (Escherichia coli [15]): 0.5 µg/mL (≈ 1.31 µM)
- MIC90 (Escherichia coli [15]): 1 µg/mL (≈ 2.62 µM)
- MIC (Escherichia coli [15]): 0.25 to 2 µg/mL (≈ 0.655 to 5.24 µM)
- MIC50 (Acinetobacter baumannii [16]): 2 µg/mL (≈ 5.24 µM)
- MIC (Acinetobacter baumannii [16]): 0.12 to 16 µg/mL (≈ 0.315 to 41.9 µM)
- MIC (Escherichia coli [17]): 1.6 µg/mL (≈ 4.19 µM)
- MIC50 (Acinetobacter baumannii [18]): 2 µg/mL (≈ 5.24 µM)
- MIC90 (Acinetobacter baumannii [18]): > 16 µg/mL
- MIC (Acinetobacter baumannii [19]): 1.6 µg/mL (≈ 4.19 µM)
- beta t1/2 (Mus musculus [20]): 2.9 h
- MIC (Escherichia coli [21]): 0.78 µg/mL (≈ 2.04 µM)
- bioavailability [22]: 42%
- MIC50 (Acinetobacter baumannii [23]): 2 µg/mL (≈ 5.24 µM)
- MIC (Acinetobacter baumannii [23]): 0.12 to 16 µg/mL (≈ 0.315 to 41.9 µM)

SMILES: Cn1c(CN2CCCC2)cc2cc3c(cc21)OCCc1c-3[nH]c(=O)c(C(=O)O)c1O
- MIC50 (Escherichia coli [1]): 0.5 µg/mL (≈ 1.22 µM)
- MIC90 (Escherichia coli [1]): 1 µg/mL (≈ 2.44 µM)
- MIC (Escherichia coli [1]): 0.25 to 1 µg/mL (≈ 0.611 to 2.44 µM)
- MIC (Klebsiella pneumoniae): 2 µg/mL (≈ 4.88 µM)
- MIC (Acinetobacter baumannii [4]): 3.9 µg/mL (≈ 9.53 µM)
- MIC (Escherichia coli [5]): 1 µg/mL (≈ 2.44 µM)
- MIC50 (Escherichia coli [6]): 0.5 µg/mL (≈ 1.22 µM)
- MIC90 (Escherichia coli [6]): 1 µg/mL (≈ 2.44 µM)
- MIC (Escherichia coli [6]): 0.25 to 1 µg/mL (≈ 0.611 to 2.44 µM)
- MIC50 (Escherichia coli [7]): 0.5 µg/mL (≈ 1.22 µM)
- MIC90 (Escherichia coli [7]): 1 µg/mL (≈ 2.44 µM)
- MIC50 (Acinetobacter baumannii [8]): 2 µg/mL (≈ 4.88 µM)
- MIC90 (Acinetobacter baumannii [8]): 8 µg/mL (≈ 19.5 µM)
- MIC (Acinetobacter baumannii [8]): 0.12 to 16 µg/mL (≈ 0.293 to 39.1 µM)
- Ratio (Escherichia coli [9]): 2 - 4
- MIC50 (Escherichia coli [10]): 0.5 µg/mL (≈ 1.22 µM)
- MIC90 (Escherichia coli [10]): 1 µg/mL (≈ 2.44 µM)
- MIC (Escherichia coli [10]): 0.25 to 1 µg/mL (≈ 0.611 to 2.44 µM)
- MIC (Escherichia coli [11]): 3.9 µg/mL
- MIC50 (Acinetobacter baumannii [12]): 2 µg/mL (≈ 4.88 µM)
- MIC90 (Acinetobacter baumannii [12]): 8 µg/mL (≈ 19.5 µM)
- MIC (Acinetobacter baumannii [12]): 0.12 to 16 µg/mL (≈ 0.293 to 39.1 µM)
- Fu [13]: 0.18
- MIC50 (Acinetobacter baumannii [14]): 2 µg/mL (≈ 4.88 µM)
- MIC90 (Acinetobacter baumannii [14]): 8 µg/mL (≈ 19.5 µM)
- MIC (Acinetobacter baumannii [14]): 0.12 to 16 µg/mL (≈ 0.293 to 39.1 µM)
- MIC50 (Escherichia coli [15]): 0.5 µg/mL (≈ 1.22 µM)
- MIC90 (Escherichia coli [15]): 1 µg/mL (≈ 2.44 µM)
- MIC (Escherichia coli [15]): 0.25 to 1 µg/mL (≈ 0.611 to 2.44 µM)
- MIC50 (Acinetobacter baumannii [16]): 2 µg/mL (≈ 4.88 µM)
- MIC90 (Acinetobacter baumannii [16]): 8 µg/mL (≈ 19.5 µM)
- MIC (Acinetobacter baumannii [16]): 0.12 to 16 µg/mL (≈ 0.293 to 39.1 µM)
- MIC (Escherichia coli [17]): 3.1 µg/mL (≈ 7.57 µM)
- MIC50 (Acinetobacter baumannii [18]): 2 µg/mL (≈ 4.88 µM)
- MIC90 (Acinetobacter baumannii [18]): 8 µg/mL (≈ 19.5 µM)
- MIC (Acinetobacter baumannii [19]): 7.8 µg/mL (≈ 19.1 µM)
- MIC (Escherichia coli [21]): 2 µg/mL (≈ 4.88 µM)
- survival at 20 mg/kg (Escherichia coli [24]): 83%
- MIC50 (Acinetobacter baumannii [23]): 2 µg/mL (≈ 4.88 µM)
- MIC90 (Acinetobacter baumannii [23]): 8 µg/mL (≈ 19.5 µM)
- MIC (Acinetobacter baumannii [23]): 0.12 to 16 µg/mL (≈ 0.293 to 39.1 µM)
